Laboratory results from paper PMC8223535 (The Yale Journal of Biology and Medicine, 2021).

How the values were obtained:
[1] = test system: T. brucei brucei (Lafia strain); assay: In vivo anti-Trypanosoma evaluation in infected rats; design: species or system Trypanosoma brucei brucei in male Wistar rats; details: 3.5 mg/kg bw in corn oil, reference drug, data not shown
Procedure, shortened: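 Male Wistar rats (120–130 g, acclimated 14 days) each received 0.2 mL of infected rat blood diluted in 0.9% saline (1 x 102 trypanosomes). Dosing began after the 72-h lag, on the first parasite-positive day. It ran daily for 5 days: test compound at 40 mg/kg bw or diminazene aceturate at 3.5 mg/kg bw, in corn oil. Controls were vehicle-infected and uninfected. Tail-blood smears were counted at ×100, and survival was tracked. n=5, mean ± SEM, ANOVA with Dunnett.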

[2] = cited from earlier work
[3] = test system: Trypanosoma congolense IL3000 bloodstream form; assay: In vitro anti-Trypanosoma activity, luminescence-based parasite viability; assay type: cell-based; details: 72 h, 0 to 25 µg/mL
Procedure, shortened: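 T. congolense IL3000 bloodstream forms were kept in HMI-9-type medium (IMDM, 20% FBS, supplements) in air at 33°C. Parasites were seeded at 1 × 10^5 cells/mL with test compound at 0 to 25 µg/mL and incubated 72 h at 33°C. Viability was read by ATP luminescence. Pentamidine was the reference. The 50% value came from a non-linear regression dose-response fit. Triplicates, three independent runs.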

CC(=O)NCC(=O)O.CC(=O)NCC(=O)O.N=C(N)c1ccc(N=NNc2ccc(C(=N)N)cc2)cc1 [diminazene aceturate]
outcome of infected rats (survival) [1]: survived the infection
systemic parasite burden of infected rats [1]: systemic parasite burden cleared

Nc1nc(N)nc(Nc2ccc([As]3SCC(CO)S3)cc2)n1 (centres unmarked) [melarsoprol]
encephalopathy ([2]; patients treated for late-stage trypanosomiasis): more than 10 % of patients
fatal outcomes among encephalopathy cases ([2]; share of the encephalopathy cases): 40%

N=C(N)c1ccc(OCCCCCOc2ccc(C(=N)N)cc2)cc1 [pentamidine]
effect on in vitro growth of T. congolense (in words) [3]: appreciably hindered the in vitro growth of T. congolense
